From ChEMBL document CHEMBL2021777 (J Med Chem, 2012)
The source made the active and inactive calls. No cut-off for these calls is given here.

Legend:
[1] = Metabolic stability in human liver microsomes assessed as compound remaining at 1 uM after 1 hr; format: ADME, Microsome; conditions: read-out: Stability
Summary of the method: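 Compound at 1 μM incubated for 1 h with human or mouse liver microsomes; percent of parent remaining unchanged.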

[2] = target: 5-hydroxytryptamine receptor 1B (Homo sapiens) (UniProt P28222); assay: Displacement of [3H][…] from 5-HT1B at 10 uM
Sequence of 5-hydroxytryptamine receptor 1B (Homo sapiens) (P28222 whole entry): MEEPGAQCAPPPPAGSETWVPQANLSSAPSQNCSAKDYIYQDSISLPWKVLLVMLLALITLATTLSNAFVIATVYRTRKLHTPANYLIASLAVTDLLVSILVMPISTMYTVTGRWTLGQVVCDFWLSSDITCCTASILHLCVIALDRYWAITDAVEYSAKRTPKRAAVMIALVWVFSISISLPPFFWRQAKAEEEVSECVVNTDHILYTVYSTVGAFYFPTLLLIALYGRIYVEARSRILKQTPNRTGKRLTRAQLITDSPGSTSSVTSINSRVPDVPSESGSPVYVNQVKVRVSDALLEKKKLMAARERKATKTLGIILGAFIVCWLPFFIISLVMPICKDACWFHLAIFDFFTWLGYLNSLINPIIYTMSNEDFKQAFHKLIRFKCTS

[3] = target: T1, Neuronal acetylcholine receptor; alpha4/beta2 (Homo sapiens, UniProt P17787+P43681); assay: Agonist activity at human alpha4beta2 nAChR expressed in SH-EP1 cells assessed as 86Rb+ ion efflux after 9.5 mins by flip-plate technique; format: functional, cell-based
T1 sequence (P17787 whole entry): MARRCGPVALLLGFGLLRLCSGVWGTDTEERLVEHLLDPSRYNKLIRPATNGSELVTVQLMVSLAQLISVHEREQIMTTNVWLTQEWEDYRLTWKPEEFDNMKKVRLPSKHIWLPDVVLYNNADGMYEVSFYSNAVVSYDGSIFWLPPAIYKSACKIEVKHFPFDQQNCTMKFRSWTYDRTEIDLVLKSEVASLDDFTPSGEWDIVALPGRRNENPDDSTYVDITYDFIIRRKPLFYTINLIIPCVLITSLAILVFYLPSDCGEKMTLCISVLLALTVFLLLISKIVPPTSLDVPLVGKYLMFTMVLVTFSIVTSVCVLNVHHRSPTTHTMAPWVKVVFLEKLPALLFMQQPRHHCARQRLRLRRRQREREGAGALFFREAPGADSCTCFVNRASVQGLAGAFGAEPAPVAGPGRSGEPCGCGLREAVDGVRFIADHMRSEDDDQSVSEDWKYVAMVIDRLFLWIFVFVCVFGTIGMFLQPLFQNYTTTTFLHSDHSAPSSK
T1 sequence (P43681 whole entry): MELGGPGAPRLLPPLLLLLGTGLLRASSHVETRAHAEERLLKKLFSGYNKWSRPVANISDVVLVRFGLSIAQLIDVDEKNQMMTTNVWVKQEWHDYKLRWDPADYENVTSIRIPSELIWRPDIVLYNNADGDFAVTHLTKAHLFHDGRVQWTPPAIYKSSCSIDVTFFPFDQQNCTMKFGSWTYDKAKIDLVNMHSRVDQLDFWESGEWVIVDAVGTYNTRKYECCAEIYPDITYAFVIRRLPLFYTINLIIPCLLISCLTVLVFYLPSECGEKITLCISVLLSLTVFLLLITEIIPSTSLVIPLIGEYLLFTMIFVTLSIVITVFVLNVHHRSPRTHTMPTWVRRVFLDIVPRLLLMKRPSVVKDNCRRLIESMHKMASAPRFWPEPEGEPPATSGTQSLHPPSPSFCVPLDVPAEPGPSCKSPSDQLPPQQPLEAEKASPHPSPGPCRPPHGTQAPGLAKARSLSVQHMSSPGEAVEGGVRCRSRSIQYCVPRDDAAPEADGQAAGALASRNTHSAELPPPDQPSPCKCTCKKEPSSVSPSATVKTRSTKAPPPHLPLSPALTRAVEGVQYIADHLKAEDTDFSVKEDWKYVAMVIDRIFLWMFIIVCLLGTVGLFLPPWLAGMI
Summary of the method: (§1)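 SH-EP1 human epithelial cells stably transfected with separate human α4 and β2 subunit cDNAs express a mixed population of high-sensitivity (2:3 α4:β2) and low-sensitivity (3:2) α4β2-nAChRs. Cells were kept at low passage (1−26 from frozen stocks). Function was read as 86Rb+ ion flux.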

[4] = target: T2, Alpha-2C adrenergic receptor (Homo sapiens) (UniProt P18825); assay: Displacement of [3H]Clonidine from alpha2C adrenergic receptor at 10 uM
T2 sequence (whole entry): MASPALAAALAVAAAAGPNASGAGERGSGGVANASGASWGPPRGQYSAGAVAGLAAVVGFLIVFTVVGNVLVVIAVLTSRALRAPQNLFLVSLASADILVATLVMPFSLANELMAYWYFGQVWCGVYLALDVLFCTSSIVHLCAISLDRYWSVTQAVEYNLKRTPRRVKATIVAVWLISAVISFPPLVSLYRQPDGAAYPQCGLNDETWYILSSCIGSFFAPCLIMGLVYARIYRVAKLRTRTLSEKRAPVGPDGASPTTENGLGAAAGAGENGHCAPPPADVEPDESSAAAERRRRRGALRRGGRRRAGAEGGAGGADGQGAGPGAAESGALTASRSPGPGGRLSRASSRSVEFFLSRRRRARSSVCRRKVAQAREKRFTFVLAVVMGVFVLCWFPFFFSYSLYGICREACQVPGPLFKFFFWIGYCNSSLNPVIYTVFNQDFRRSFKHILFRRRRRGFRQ

[5] = target: Cannabinoid receptor 1 (Homo sapiens) (UniProt P21554); assay: Displacement of [3H]CP55940 from CB1 receptor at 10 uM
[6] = target: T1, Neuronal acetylcholine receptor; alpha4/beta2; assay: Antagonist activity at human high sensitive and low sensitive alpha4beta2 nAChR expressed in SH-EP1 cells assessed as inhibition of carbamylcholine induced 86Rb+ ion efflux preincubated for 10 mins prior to carbamylcholine-induction measured after 5 mins by flip-plate technique relative to control; format: functional, cell-based; summary of the method: as §1
[7] = target: Vasopressin V1a receptor (Homo sapiens) (UniProt P37288); assay: Displacement of radioligand from Vasopressin V1A receptor; conditions: concentration not given here
[8] = Displacement of [3H]Muscimol from GABA(A) at 10 uM
[9] = target: hERG (KCNH2) (Homo sapiens, UniProt Q12809); assay: Inhibition of human ERG expressed in CHO cells at 10 uM by patch clamp electrophysiology assay; format: cell-based; conditions: CHO cells expressing human ERG
Sequence of hERG (KCNH2) (Q12809 whole entry): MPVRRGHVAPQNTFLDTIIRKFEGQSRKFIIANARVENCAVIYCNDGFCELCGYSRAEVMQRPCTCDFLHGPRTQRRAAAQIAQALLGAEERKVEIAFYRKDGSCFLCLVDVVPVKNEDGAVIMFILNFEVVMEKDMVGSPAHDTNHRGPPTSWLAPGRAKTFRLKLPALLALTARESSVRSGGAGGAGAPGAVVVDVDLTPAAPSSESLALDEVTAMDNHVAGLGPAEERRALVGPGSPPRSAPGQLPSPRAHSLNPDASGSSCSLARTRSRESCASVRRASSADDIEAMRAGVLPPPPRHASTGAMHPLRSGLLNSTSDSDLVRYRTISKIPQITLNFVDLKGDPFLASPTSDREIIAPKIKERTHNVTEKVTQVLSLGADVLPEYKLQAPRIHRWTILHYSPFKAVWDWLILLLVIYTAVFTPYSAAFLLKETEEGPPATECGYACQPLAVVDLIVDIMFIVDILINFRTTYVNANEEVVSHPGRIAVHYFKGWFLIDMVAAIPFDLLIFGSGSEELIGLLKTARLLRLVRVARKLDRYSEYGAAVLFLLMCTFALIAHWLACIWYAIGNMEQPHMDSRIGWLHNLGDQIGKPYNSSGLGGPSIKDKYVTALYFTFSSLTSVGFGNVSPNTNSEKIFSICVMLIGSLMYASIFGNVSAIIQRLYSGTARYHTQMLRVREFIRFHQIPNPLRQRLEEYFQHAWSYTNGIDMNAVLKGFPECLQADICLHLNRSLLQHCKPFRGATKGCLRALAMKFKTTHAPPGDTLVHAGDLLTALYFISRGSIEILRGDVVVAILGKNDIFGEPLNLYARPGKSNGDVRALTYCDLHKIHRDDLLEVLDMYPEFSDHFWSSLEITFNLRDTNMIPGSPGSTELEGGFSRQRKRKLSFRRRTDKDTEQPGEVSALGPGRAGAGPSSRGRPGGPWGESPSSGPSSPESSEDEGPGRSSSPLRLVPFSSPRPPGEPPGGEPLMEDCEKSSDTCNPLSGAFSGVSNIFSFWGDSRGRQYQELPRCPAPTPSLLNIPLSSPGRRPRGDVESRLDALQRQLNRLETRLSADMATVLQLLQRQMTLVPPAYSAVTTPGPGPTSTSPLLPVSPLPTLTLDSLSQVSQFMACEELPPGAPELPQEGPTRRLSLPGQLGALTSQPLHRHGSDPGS
Summary of the method: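 Automated patch-clamp electrophysiology on hERG K+ channels in CHO cell lines; inhibition measured at three concentrations: 0.1, 1 and 10 μM.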

[10] = target: Sodium-dependent noradrenaline transporter (Homo sapiens) (UniProt P23975); assay: Displacement of [3H]Nisoxetine from NET at 10 uM
[11] = target: 5-hydroxytryptamine receptor 2A (Homo sapiens) (UniProt P28223); assay: Displacement of [3H]Ketanserin from 5-HT2A at 10 uM
[12] = target: Cytochrome P450 2C9 (Homo sapiens, UniProt P11712); assay: Inhibition of CYP2C9 up to 10 uM; format: ADME
Sequence of Cytochrome P450 2C9 (P11712 whole entry, canonical isoform): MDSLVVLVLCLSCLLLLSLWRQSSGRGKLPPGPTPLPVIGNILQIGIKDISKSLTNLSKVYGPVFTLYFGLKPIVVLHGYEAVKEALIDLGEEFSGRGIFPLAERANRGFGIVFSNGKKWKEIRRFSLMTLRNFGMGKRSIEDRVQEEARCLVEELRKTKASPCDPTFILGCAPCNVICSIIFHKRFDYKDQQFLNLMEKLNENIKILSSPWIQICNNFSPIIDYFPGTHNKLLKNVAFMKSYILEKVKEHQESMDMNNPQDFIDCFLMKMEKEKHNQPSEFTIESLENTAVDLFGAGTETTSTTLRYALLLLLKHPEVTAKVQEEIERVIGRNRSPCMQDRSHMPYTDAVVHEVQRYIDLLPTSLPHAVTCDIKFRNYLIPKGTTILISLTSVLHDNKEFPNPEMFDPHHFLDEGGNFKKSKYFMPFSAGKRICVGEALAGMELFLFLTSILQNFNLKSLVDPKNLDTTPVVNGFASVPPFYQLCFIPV
Summary of the method: (§2)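 Percent inhibition of CYP isoforms (CYP1A, CYP2C9, CYP2C19, CYP2D6, CYP3A; CYP1A2 reported) with test compound at concentrations up to 10 μM.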

[13] = Displacement of radioligand from oxytocin receptor; conditions: concentration not given here
[14] = target: Alpha-1D adrenergic receptor (Homo sapiens) (UniProt P25100); assay: Inhibition of alpha1D adrenergic receptor at 10 uM by radioligand displacement assay
[15] = target: Neuronal acetylcholine receptor; alpha4/beta4 (Rattus norvegicus, UniProt P09483+P12392); assay: Displacement of [3H] epibatidine from rat alpha4beta4 nAChR by beta scintillation counting; format: protein-complex assay
[16] = Displacement of [3H]Baclofen from GABA-B at 10 uM
[17] = Displacement of [3H]PK11195 from PBR at 10 uM
[18] = target: 5-hydroxytryptamine receptor 1D (Homo sapiens) (UniProt P28221); assay: Displacement of [3H][…] from 5-HT1D at 10 uM
[19] = target: Neuronal acetylcholine receptor; alpha2/beta4 (Rattus norvegicus, UniProt P12389+P12392); assay: Displacement of [3H] epibatidine from rat alpha2beta4 nAChR by beta scintillation counting; format: protein-complex assay
Sequence of Neuronal acetylcholine receptor; alpha2/beta4 (P12389 whole entry): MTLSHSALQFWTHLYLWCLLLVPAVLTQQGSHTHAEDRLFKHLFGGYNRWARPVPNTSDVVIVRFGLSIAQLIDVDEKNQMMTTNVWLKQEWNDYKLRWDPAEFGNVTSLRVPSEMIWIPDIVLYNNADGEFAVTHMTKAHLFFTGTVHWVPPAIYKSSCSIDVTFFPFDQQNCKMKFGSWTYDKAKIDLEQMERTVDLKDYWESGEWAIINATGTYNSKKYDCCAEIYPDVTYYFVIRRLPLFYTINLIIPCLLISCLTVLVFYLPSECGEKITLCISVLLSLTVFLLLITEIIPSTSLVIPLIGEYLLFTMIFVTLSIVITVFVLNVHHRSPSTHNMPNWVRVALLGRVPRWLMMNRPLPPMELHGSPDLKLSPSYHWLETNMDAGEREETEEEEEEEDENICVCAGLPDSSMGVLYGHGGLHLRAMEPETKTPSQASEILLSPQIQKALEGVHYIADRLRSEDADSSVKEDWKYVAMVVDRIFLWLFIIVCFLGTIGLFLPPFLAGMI
Sequence of Neuronal acetylcholine receptor; alpha2/beta4 (P12392 whole entry): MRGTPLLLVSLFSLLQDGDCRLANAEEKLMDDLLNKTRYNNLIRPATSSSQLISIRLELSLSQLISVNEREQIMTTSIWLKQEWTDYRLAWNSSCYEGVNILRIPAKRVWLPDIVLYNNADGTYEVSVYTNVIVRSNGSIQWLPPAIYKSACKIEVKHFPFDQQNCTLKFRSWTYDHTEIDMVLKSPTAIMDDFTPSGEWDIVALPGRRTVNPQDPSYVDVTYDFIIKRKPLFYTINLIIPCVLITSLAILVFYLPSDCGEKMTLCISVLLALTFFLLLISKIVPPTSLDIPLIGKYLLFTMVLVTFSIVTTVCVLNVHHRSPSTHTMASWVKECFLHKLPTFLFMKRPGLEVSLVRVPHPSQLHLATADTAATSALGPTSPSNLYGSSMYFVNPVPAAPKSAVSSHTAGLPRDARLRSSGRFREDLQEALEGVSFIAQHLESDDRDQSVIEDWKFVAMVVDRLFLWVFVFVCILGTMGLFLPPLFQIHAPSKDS

[20] = target: Metabotropic glutamate receptor 5 (Homo sapiens) (UniProt P41594); assay: Displacement of [3H]MPEP from mGluR5 at 10 uM
[21] = target: T3, D(4) dopamine receptor (Homo sapiens) (UniProt P21917); assay: Displacement of [3H]N-methylspiperone from D4 at 10 uM
T3 sequence (whole entry): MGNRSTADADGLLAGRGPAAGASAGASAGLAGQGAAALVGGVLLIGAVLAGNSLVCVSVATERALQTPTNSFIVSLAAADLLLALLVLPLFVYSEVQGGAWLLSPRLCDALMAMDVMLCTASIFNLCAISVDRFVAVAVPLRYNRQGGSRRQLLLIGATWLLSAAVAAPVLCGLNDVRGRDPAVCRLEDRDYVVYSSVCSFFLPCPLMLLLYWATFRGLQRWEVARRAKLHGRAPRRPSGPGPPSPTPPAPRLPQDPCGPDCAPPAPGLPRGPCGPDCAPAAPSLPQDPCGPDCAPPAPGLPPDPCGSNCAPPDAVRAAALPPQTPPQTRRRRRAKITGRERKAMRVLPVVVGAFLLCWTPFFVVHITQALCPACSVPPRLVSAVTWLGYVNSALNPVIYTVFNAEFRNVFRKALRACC

[22] = target: Cytochrome P450 1A2 (Homo sapiens, UniProt P05177); assay: Inhibition of CYP1A2 up to 10 uM; format: ADME; summary of the method: as §2
Sequence of Cytochrome P450 1A2 (P05177 whole entry): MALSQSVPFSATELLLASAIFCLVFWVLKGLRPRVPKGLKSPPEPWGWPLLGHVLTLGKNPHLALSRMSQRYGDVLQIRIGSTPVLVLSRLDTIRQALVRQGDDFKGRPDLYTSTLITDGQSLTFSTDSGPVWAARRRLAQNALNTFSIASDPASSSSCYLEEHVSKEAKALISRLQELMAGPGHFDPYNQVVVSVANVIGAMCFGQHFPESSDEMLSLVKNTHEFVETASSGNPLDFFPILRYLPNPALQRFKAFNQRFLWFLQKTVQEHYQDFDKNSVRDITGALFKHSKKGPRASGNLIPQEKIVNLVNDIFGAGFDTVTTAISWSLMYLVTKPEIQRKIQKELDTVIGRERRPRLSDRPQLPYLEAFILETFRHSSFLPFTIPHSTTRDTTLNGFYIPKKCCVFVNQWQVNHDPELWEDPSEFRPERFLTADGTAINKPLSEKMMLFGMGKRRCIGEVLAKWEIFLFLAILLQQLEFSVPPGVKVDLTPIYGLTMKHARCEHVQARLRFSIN

[23] = target: Sodium-dependent serotonin transporter (Homo sapiens) (UniProt P31645); assay: Displacement of [3H]Citalopram from SERT at 10 uM
[24] = tested on: Mus musculus; assay: Antidepressant activity in BALB/cJ mouse assessed as decrease in immobility at 3 mg/kg, po administered 30 mins prior to testing measured for 6 mins by forced swim test; format: functional, organism-based; design: dose 3 mg/kg
Summary of the method: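 Male BALB/cJ mice, 8−10 weeks old, housed four per cage on a 12 h light−dark cycle. Drug in injectable water was given by oral gavage (10 mL/kg). After 30 min, each mouse was placed in a glass cylinder with 12 cm of ~23 °C water, and floating immobility was timed over a 6 min trial. Analysis was by ANOVA with Fisher's PLSD post hoc test.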

[25] = target: Histamine H4 receptor (Homo sapiens) (UniProt Q9H3N8); assay: Displacement of [3H]Histamine from H4 histamine receptor at 10 uM

Question: Which remaining at 1 h, 1 µM [1] does the source give for COCC[C@H]1C[C@@H]1c1cncc(OC[C@@H]2CCN2)c1 here?
Answer: 84%

Question: And the inhibition [2]?
Answer: -1.8%

Question: And the EC50 [3]?
Answer: 17.5 nM

Question: What about the inhibition [4] of the same compound?
Answer: 30.6%

Question: What about the inhibition [5] of the same compound?
Answer: -2%

Question: What about the Efficacy [6] of the same compound?
Answer: 71%

Question: And the inhibition [7]?
Answer: 30.5%

Question: And the inhibition [8]?
Answer: 2%

Question: And the inhibition at 10 µM [9]?
Answer: 13.7%

Question: What about the inhibition [10] of the same compound?
Answer: -0.2%

Question: And the inhibition [11]?
Answer: 43.7%

Question: What about the “inhibition (INH)” value [12] of the same compound?
Answer: <= 25%

Question: And the inhibition [13]?
Answer: -1.4%

Question: What about the inhibition [14] of the same compound?
Answer: 3.4%

Question: What about the Ki [15] of the same compound?
Answer: 50.2 nM

Question: And the inhibition [16]?
Answer: 3.2%

Question: And the inhibition [17]?
Answer: -5.9%

Question: What about the inhibition [18] of the same compound?
Answer: 1.2%

Question: And the Ki [19]?
Answer: 236 nM

Question: And the inhibition [20]?
Answer: 5.1%

Question: What about the inhibition [21] of the same compound?
Answer: 15.8%

Question: And the “inhibition (INH)” value [22]?
Answer: 70%

Question: And the inhibition [23]?
Answer: 39.3%

Question: And the Activity [24]?
Answer: Active

Question: With OCC[C@H]1C[C@@H]1c1cncc(OC[C@@H]2CCN2)c1 as the compound, how does the remaining at 1 h, 1 µM [1] read?
Answer: 80%

Question: And the inhibition [2]?
Answer: 9.3%

Question: What about the EC50 [3] of the same compound?
Answer: 10.2 nM

Question: What about the inhibition [4] of the same compound?
Answer: 17.6%

Question: And the inhibition [5]?
Answer: -3.4%

Question: And the Efficacy [6]?
Answer: 63%

Question: And the inhibition [7]?
Answer: 29.1%

Question: And the inhibition [8]?
Answer: -2.5%

Question: And the inhibition at 10 µM [9]?
Answer: 19.1%

Question: And the inhibition [11]?
Answer: 34.2%

Question: And the “inhibition (INH)” value [12]?
Answer: <= 25%

Question: And the inhibition [13]?
Answer: 9.4%

Question: And the inhibition [16]?
Answer: 8.9%

Question: And the inhibition [17]?
Answer: 4.7%

Question: And the inhibition [18]?
Answer: 5.6%

Question: What about the Ki [19] of the same compound?
Answer: 249 nM

Question: And the inhibition [20]?
Answer: 9.1%

Question: What about the inhibition [21] of the same compound?
Answer: 8.3%

Question: And the inhibition [23]?
Answer: 42.7%

Question: What about the Activity [24] of the same compound?
Answer: Active

Question: For CNC(=O)OCC[C@H]1C[C@@H]1c1cncc(OC[C@@H]2CCN2)c1, which remaining at 1 h, 1 µM [1] is on record?
Answer: 98%

Question: What about the inhibition [2] of the same compound?
Answer: -2.6%

Question: What about the EC50 [3] of the same compound?
Answer: 15.7 nM

Question: What about the inhibition [4] of the same compound?
Answer: 42%

Question: And the Efficacy [6]?
Answer: 85%

Question: And the inhibition [8]?
Answer: -1.1%

Question: What about the inhibition at 10 µM [9] of the same compound?
Answer: 16.6%

Question: And the inhibition [10]?
Answer: 69.6%

Question: And the “inhibition (INH)” value [12]?
Answer: <= 25%

Question: And the inhibition [14]?
Answer: -2.7%

Question: And the Ki [15]?
Answer: 441 nM

Question: What about the Ki [19] of the same compound?
Answer: 1890 nM

Question: And the inhibition [21]?
Answer: 17%

Question: And the “inhibition (INH)” value [22]?
Answer: 80%

Question: And the inhibition [25]?
Answer: -8%
